Measured values from ChEMBL document CHEMBL4680304, “Synthesis and evaluation of new phenyl acrylamide derivatives as potent non-nucleoside anti-HBV agents” (Bioorg Med Chem, 2021).
pIC50: −log10 of the molar value.

Experiments:
[1] = Selectivity index, ratio of CC50 for human HepG2 2.2.15 to IC50 of antiviral activity against HBV infected in human HepG2 2.2.15 cells assessed as decrease in extracellular viral DNA level measured after incubation of 6 days by RT-PCR analysis; assay type: toxicity, cell-based; conditions: time 6 day, read-out: Selectivity Index
How it was run: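 SI was calculated as the CC50 in HepG2 2.2.15 cells (72 h MTT) divided by the IC50 for HBV DNA inhibition. That IC50 came from HepG2 2.2.15 cells treated for 6 days with medium changed every 2 days, with HBV DNA quantified by real-time PCR.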

[2] = Cytotoxicity against human HepG2 2.2.15 cell line assessed as cell viability measured after 72 hrs by MTT assay; assay type: cell-based; conditions: HepG2 2.2.15 cells
How it was run: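 HepG2 2.2.15 cells were precultured for 24 h, then incubated with compound for 72 h. Viability was read as MTT absorbance at 490 nm relative to untreated cells on the same plate. CC50 is the concentration causing 50% cell death.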

[3] = system: Hepatitis B virus; assay: Antiviral activity against HBV infected in human HepG2 2.2.15 cells assessed as decrease in extracellular viral DNA level at 0.8 uM measured after incubation of 6 days by RT-PCR analysis; assay type: functional; conditions: HepG2 2.2.15, 144 h, time 6 day
How it was run: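 HepG2 2.2.15 cells, which stably carry the HBV genome, were grown in DMEM with 10% FBS, penicillin/streptomycin and 0.38 mg/mL G418. They were seeded at 2×10^5/well and allowed to recover for 24 h. Cells were then exposed to 0.8 µM compound for 6 days, with medium changed every 2 days. HBV DNA was quantified by real-time PCR and expressed as % inhibition versus control.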

[4] = system: Hepatitis B virus; assay: Antiviral activity against HBV infected in human HepG2 2.2.15 cells assessed as decrease in extracellular viral DNA level measured after incubation of 6 days by RT-PCR analysis; assay type: functional, organism-based; conditions: HepG2 2.2.15, 144 h
How it was run: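 Cells were HepG2 2.2.15 (stable HBV genome), seeded at 2×10^5/well and recovered for 24 h. Dose-dependent exposure to compound lasted 6 days, with medium replaced every 2 days. HBV DNA was measured by real-time PCR. IC50 is the concentration giving 50% inhibition of HBV DNA replication, reported as mean ± SD of triplicate experiments.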

[5] = Selectivity index, ratio of CC50 for human HepG2 2.2.15 to IC50 of Antiviral activity against lamivudine/entecavir-resistant HBV rtL180M/rtM204V/rtT184L mutant infected in human HepG2 2.2.15 cells assessed as inhibition of viral DNA replication measured after incubation of 72 hrs by RT-PCR analysis relative to control; assay type: toxicity, cell-based; conditions: read-out: Selectivity Index
How it was run: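 SI is CC50 divided by IC50. CC50 comes from MTT on HepG2 2.2.15 cells, 72 h exposure, absorbance at 490 nm relative to untreated cells. IC50 comes from HepG2 cells transiently transfected with rtL180M + rtM204V + rtT184L HBV plasmid and treated 72 h, with DNA replicative intermediates measured by real-time PCR, triplicate experiments.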

[6] = system: Hepatitis B virus; assay: Antiviral activity against lamivudine/entecavir-resistant HBV rtL180M/rtM204V/rtT184L mutant infected in human HepG2 2.2.15 cells assessed as inhibition of viral DNA replication at 0.8 uM measured after incubation of 72 hrs by RT-PCR analysis relative to control; assay type: functional
How it was run: (§1)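 HepG2 cells (2 × 10^5/well) plated 24 h, then transiently transfected for 24 h with plasmid carrying full-genome HBV with rtL180M + rtM204V + rtT184L (wild-type genome in parallel). Washed with PBS, then given fresh medium with compound for 72 h. Intracellular HBV DNA replicative intermediates extracted and quantified by real-time PCR against the wild-type group.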

[7] = system: Hepatitis B virus; assay: Antiviral activity against lamivudine/entecavir-resistant HBV rtL180M/rtM204V/rtT184L mutant infected in human HepG2 2.2.15 cells assessed as inhibition of viral DNA replication measured after incubation of 72 hrs by RT-PCR analysis; assay type: functional, organism-based; conditions: for pIC50: HepG2 2.2.15, 72 h
How it was run: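 HepG2 cells transiently transfected for 24 h with full-genome HBV plasmid carrying rtL180M + rtM204V + rtT184L, washed, then treated over a dose range for 72 h. HBV DNA replicative intermediates quantified by real-time PCR. IC50 is the concentration giving 50% inhibition of HBV DNA replication, as mean ± SD of triplicate experiments.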

[8] = system: Hepatitis B virus; assay: Antiviral activity against HBV infected in human HepG2 2.2.15 cells assessed as inhibition of pregenomic RNA expression at 1 uM measured after incubation of 6 by RT-PCR analysis relative to control; assay type: functional; conditions: HepG2 2.2.15, 144 h, read-out: INH, time 6 day
How it was run: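 HepG2 2.2.15 cells were seeded at 6×10^5/well in 6-well plates. They were incubated with 1 µM compound for 6 days. Total cellular RNA was then extracted and pgRNA copies/mL were measured by real-time PCR, giving % inhibition relative to untreated control.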

[9] = system: Hepatitis B virus; assay: Antiviral activity against lamivudine/entecavir-resistant HBV rtL180M/rtM204V/rtT184L mutant infected in human HepG2 2.2.15 cells assessed as inhibition of viral DNA replication at 100 uM measured after incubation of 72 hrs by RT-PCR analysis relative to control; assay type: functional; how it was run: as §1
[10] = system: Hepatitis B virus; assay: Antiviral activity against wild type HBV infected in human […] cells assessed as inhibition of viral DNA replication at 100 uM measured after incubation of 72 hrs by RT-PCR analysis relative to control; assay type: functional, HepG2 2.2.15
How it was run: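 Parental HepG2 cells were plated at 2×10^5/well. After 24 h they were transiently transfected for 24 h with a full-length wild-type HBV genome plasmid, then washed with PBS. Cells were then treated for 72 h in fresh medium: entecavir 10 µM, lamivudine 100 µM. Intracellular HBV DNA replicative intermediates were quantified by real-time PCR.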

Row | Structure (SMILES) | CC50 at 72 h [2] [µM] | inhibition at 0.8 µM [3] [%] | other results
1 | O=C(N[C@H](CO)Cc1ccccc1)/C(NC(=O)c1cc(Cl)cc(Cl)c1)=C(/Br)c1ccccc1 | > 100 | 83.8 | selectivity ratio at 144 h [1]: > 370; pIC50 [4]: 6.57
2 | Cc1ccccc1C(=O)N/C(C(=O)N[C@H](CO)Cc1ccccc1)=C(\Br)c1ccccc1 | > 100 | 5.75 | 
3 | O=C(N[C@H](CO)Cc1ccccc1)/C(NC(=O)c1ccc(Cl)cc1Cl)=C(/Br)c1ccccc1 | > 100 | 88 | selectivity ratio at 72 h [5]: > 556; selectivity ratio at 144 h [1]: > 526; inhibition at 0.8 µM [6]: 87%; inhibition [7]: Dose-dependent effect; pIC50 [7]: 6.74; inhibition at 1 µM [8]: 63.1%; pIC50 [4]: 6.72
4 | O=C(N[C@H](CO)Cc1ccccc1)/C(NC(=O)c1ccccc1)=C(/Br)c1cccc([N+](=O)[O-])c1 | 93.7 | 2.28 | 
5 | O=C(N[C@H](CO)Cc1ccccc1)/C(NC(=O)c1cccc(F)c1)=C(/Br)c1ccccc1 | > 100 | 9.07 | 
6 | Nc1ccn([C@@H]2CS[C@H](CO)O2)c(=O)n1 [LAMIVUDINE] | > 100 | 86.2 | selectivity ratio at 144 h [1]: > 1000; pIC50 [7]: < 4.00; inhibition at 100 µM [9]: 18.6%; inhibition at 1 µM [8]: 0.26%; inhibition at 100 µM [10]: 90%; pIC50 [4]: 7.51
7 | O=C(N[C@H](CO)Cc1ccccc1)/C(NC(=O)c1ccc(Br)cc1)=C(/Br)c1ccccc1 | > 100 | 43 | 
8 | O=C(N[C@H](CO)Cc1ccccc1)/C(NC(=O)c1ccc(F)cc1Cl)=C(/Br)c1ccccc1 | > 100 | 56.1 | 
9 | CCN(CC)CCOc1cccc(/C(Br)=C(/NC(=O)c2ccccc2)C(=O)N[C@H](CO)Cc2ccccc2)c1 | 83.6 | 56.5 | 
10 | CC(=O)Oc1cccc(/C(Br)=C(/NC(=O)c2ccccc2)C(=O)N[C@H](CO)Cc2ccccc2)c1 | > 100 | 32.4 | 
11 | Cc1ccc(C(=O)N/C(C(=O)N[C@H](CO)Cc2ccccc2)=C(\Br)c2ccccc2)cc1 | > 100 | 47.4 | 
12 | O=C(N[C@H](CO)Cc1ccccc1)/C(NC(=O)c1ccccc1)=C(/Br)c1cccc(F)c1 | > 100 | 42.6 | 
13 | O=C(N[C@H](CO)Cc1ccccc1)/C(NC(=O)c1ccc(Cl)cc1)=C(/Br)c1ccccc1 | > 100 | 70.7 | selectivity ratio at 144 h [1]: > 232; pIC50 [4]: 6.37
14 | Cc1cccc(/C(Br)=C(/NC(=O)c2ccccc2)C(=O)N[C@H](CO)Cc2ccccc2)c1 | > 100 | 57.3 | 
15 | O=C(N[C@H](CO)Cc1ccccc1)/C(NC(=O)c1ccccc1F)=C(/Br)c1ccccc1 | > 100 | 33.6 | 
16 | O=C(N[C@H](CO)Cc1ccccc1)/C(NC(=O)c1ccc(F)cc1F)=C(/Br)c1ccccc1 | > 100 | 58.1 | 
17 | CN(C)CCCOc1cccc(/C(Br)=C(/NC(=O)c2ccccc2)C(=O)N[C@H](CO)Cc2ccccc2)c1 | 85.6 | 37.7 | 
18 | Cc1cccc(C(=O)N/C(C(=O)N[C@H](CO)Cc2ccccc2)=C(\Br)c2ccccc2)c1 | > 100 | 2.94 | 
